This passage reports Activity, Kd and ΔTm results from ChEMBL document CHEMBL4715918, “Syntheses and evaluation of acridone-naphthalimide derivatives for regulating oncogene PDGFR-β expression” (Bioorg Med Chem, 2021).

The structures appear in SMILES notation. Calls of active or inactive are those of the source. No cut-off for these calls is given here.

Assay [1] deals with Quadruplex DNA. The assay can be described thus: Binding affinity to 5'-FAM-GGGAGAAGGGGGGGCGGCGGGGCAGGGAGGGTGGAC-TAMRA-3' G4-quadruplex DNA (unknown origin) assessed as stabilization G4-quadruplex structure by measuring increase in I585/I518 ratio by FRET assay. It is filed as nucleic-acid assay. Particulars: dose 2-10 equiv. The essentials:
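FRET probe dual-labelled FAM/TAMRA, annealed, 10 µM in 10 mM Tris-HCl pH 7.4 with 10 mM KCl; compound added in equal volume. Emission 500–700 nm recorded, corrected for compound signal in the same buffer; I585/I518 ratio compared.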

Assay [2] in a line: Binding affinity to FAM-labeled 5'-biotin-d[TATAGCTATA-HEG-TATAGCTATA]- 3' duplex DNA (unknown origin) by microscale thermophoresis assay. The essentials:
(§1)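 Microscale thermophoresis with DNA held constant at 1 µM. Compound serially diluted 3:4 from 10 µM over 12 points. Samples run in standard glass capillaries with LED and laser power both at 20%. KD derived by fitting.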

For assay [3], the system named is Quadruplex DNA. Description: Binding affinity to 5'-biotin-d [GCTGGGAGAAGGGGGGGCGGCGGGGCAGGGAGGGTGGACGC]-3' G4-quadruplex DNA (unknown origin) assessed as change in melting temperature at 10 uM by CD spectroscopy. It is filed as nucleic-acid assay. In short, it runs like this:
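Oligomer 2 µM in Tris-HCl pH 7.4, annealed (95 °C for 5 min, slow cooling, 4 °C overnight). Ligand 10 µM. CD ellipticity followed at 263 nm over 25–95 °C; ΔTm taken against DNA alone.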

The next assay concerns MCF7. Description: Binding affinity to wild type PDGFRbeta promoter (unknown origin) in human MCF7 cells assessed as down regulation of PDGFRbeta mRNA expression at 1.25 to 20 uM after 12 hrs by RT-PCR analysis. Particulars: dose 1.25-20 µM. The format is cell-based.
Assay [4] concerns the target Quadruplex DNA. The assay can be described thus: Binding affinity to FAM-labeled 5'-biotin-d [GCTGGGAGAAGGGGGGGCGGCGGGGCAGGGAGGGTGGACGC]-3' G4-quadruplex DNA (unknown origin) by microscale thermophoresis assay. The format is nucleic-acid assay. In short, it runs like this:
as §1

Assay [5] is described as follows: Binding affinity to FAM-labeled 5'-biotin-d [GCGTCCACCCTCCCTGCCCCGCCGCCCCCCCITCTCCCAGC]-3' i-motif DNA (unknown origin) by microscale thermophoresis assay. The essentials:
as §1

A short description of assay [6]: Binding affinity to 5'-FAM-GCGTCCACCCTCCCTGCCCCGCCGCCCCCCCTTCTCCCAGC-TAMRA-3' i-motif DNA (unknown origin) assessed as unfolding i-motif structure by measuring reduction in I585/I518 ratio at 2 to 10 equiv by FRET assay. Particulars: dose 2-10 equiv. In short, it runs like this:
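FRET probe dual-labelled FAM donor/TAMRA acceptor, annealed, 10 µM in 30 mM BPES buffer with 1 mM EDTA, 100 mM KCl; compound added in equal volume. Emission 500–700 nm recorded, corrected for compound signal in the same buffer; I585/I518 ratio compared. The i-motif forms at pH 6.2 and unfolds at pH 6.4.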

The nature of assay [7]: Binding affinity to 5'-biotin-d [GCGTCCACCCTCCCTGCCCCGCCGCCCCCCCITCTCCCAGC]-3' i-motif DNA (unknown origin) assessed as change in melting temperature at 10 uM by CD spectroscopy. The essentials:
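Oligomer 2 µM in BPES buffer pH 5.5, heated to 95 °C for 5 min, cooled slowly and held at 4 °C overnight. Ligand 10 µM. CD ellipticity followed at 288 nm from 25–95 °C (1 mm cuvette); Tm derived, ΔTm against DNA alone.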

As for `C[n+]1ccc(-c2c3nc(c(-c4cc[n+](C)cc4)c4ccc([nH]4)c(-c4cc[n+](C)cc4)c4ccc([nH]4)c(-c4cc[n+](C)cc4)c4nc2C=C4)C=C3)cc1` [TMPYP4], the Activity result in the assay with Quadruplex DNA [1] and in the assay with MCF7 was “Dose-dependent effect” each time. Further, the dissociation constant Kd in assay [2] was determined as 1310 µM; on Quadruplex DNA [4] it was 3.96 µM; in assay [5] it was 463 µM. Besides, the ΔTm in the assay on Quadruplex DNA [3] was above 20 °C; in assay [7], 0.11 °C. The outcome in assay [6] was inactive.
